Experimental data reported in ChEMBL document CHEMBL4257478, “Design, synthesis and evaluation of (R)-3-(7-(methyl(7H-pyrrolo[2,3-d]pyrimidin-4-yl)amino)-5-azaspiro[2.4]heptan-5-yl)-3-oxopropanenitrile as a JAK1-selective inhibitor” (Medchemcomm, 2018).

How the values were obtained:
Homo sapiens = species on record: Homo sapiens; assay: Selectivity index, ratio of IC50 for human JAK2 to IC50 for human JAK1
Outline: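 Kinase activity assays run as a commercial service at Km ATP; IC50 values fitted from concentration-response data; ratio of JAK2 to JAK1 IC50.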

[1] = Metabolic stability in human plasma assessed as parent compound remaining at 10 uM after 120 mins by LC-MS/MS method; assay type: ADME, cell-free; details: read-out: Stability
Outline: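 Human plasma spiked with test article at 10 μM and incubated at 37 °C for 0, 30 and 120 min. Acetonitrile with chlorpropamide internal standard added, sample centrifuged at 4 °C, supernatant analysed by LC-MS/MS; result given as percent remaining.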

[2] = Lipophilicity, log P of the compound in neutral form; assay type: physicochemical; details: octanol/water
[3] = Metabolic stability in human liver microsomes assessed as parent compound remaining at 1 uM preincubated for 5 mins followed by addition of NADPH regenerating system and measured after 30 mins by LC-MS/MS method; assay type: ADME, microsome; details: read-out: Stability
Outline: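 Liver microsomes (0.5 mg/mL; human, dog or mouse) in 0.1 M phosphate buffer with test article at 1 μM, preincubated 5 min at 37 °C. NADPH regenerating system added, then 30 min at 37 °C. Acetonitrile with chlorpropamide internal standard added, sample centrifuged, supernatant analysed by LC-MS/MS.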

[4] = Metabolic stability in rat liver microsomes assessed as parent compound remaining at 1 uM preincubated for 5 mins followed by addition of NADPH regenerating system and measured after 30 mins by LC-MS/MS method; assay type: ADME, microsome; details: read-out: Stability
Outline: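 Liver microsomes (0.5 mg/mL) in 0.1 M phosphate buffer with test article at 1 μM. Preincubated 5 min at 37 °C, then NADPH regeneration system added and incubated 30 min at 37 °C. Quenched with acetonitrile containing chlorpropamide internal standard and centrifuged; supernatant analysed by LC-MS/MS for % parent remaining. Verapamil served as positive control.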

[5] = Apparent permeability across basolateral to apical side in human Caco2 cells at 25 uM measured every 15 mins for 60 mins by LC-MS/MS method; assay type: ADME, cell-based; details: Caco-2
Outline: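 Caco-2 cells were seeded at 1×10^6 per 12-well transwell and grown 3 weeks. Test article was 25 μM in HBSS transport buffer (10 mM glucose, 4 mM bicarbonate, 1 mM HEPES, pH 7.4), added to the apical or basolateral side. Incubated 60 min at 37 °C with sampling every 15 min; LC-MS/MS read-out.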

CYP2A6 = target: T1, CYP2A6 (Homo sapiens, UniProt P11509); assay: Inhibition of CYP2A6 in human liver microsomes assessed as remaining activity at 10 uM using coumarin as substrate preincubated for 5 mins followed by addition of NADPH regenerating system and measured after 15 mins by LC-MS/MS analysis relative to control; assay type: ADME; details: probe coumarin, read-out: Activity
T1 sequence (P11509 whole entry): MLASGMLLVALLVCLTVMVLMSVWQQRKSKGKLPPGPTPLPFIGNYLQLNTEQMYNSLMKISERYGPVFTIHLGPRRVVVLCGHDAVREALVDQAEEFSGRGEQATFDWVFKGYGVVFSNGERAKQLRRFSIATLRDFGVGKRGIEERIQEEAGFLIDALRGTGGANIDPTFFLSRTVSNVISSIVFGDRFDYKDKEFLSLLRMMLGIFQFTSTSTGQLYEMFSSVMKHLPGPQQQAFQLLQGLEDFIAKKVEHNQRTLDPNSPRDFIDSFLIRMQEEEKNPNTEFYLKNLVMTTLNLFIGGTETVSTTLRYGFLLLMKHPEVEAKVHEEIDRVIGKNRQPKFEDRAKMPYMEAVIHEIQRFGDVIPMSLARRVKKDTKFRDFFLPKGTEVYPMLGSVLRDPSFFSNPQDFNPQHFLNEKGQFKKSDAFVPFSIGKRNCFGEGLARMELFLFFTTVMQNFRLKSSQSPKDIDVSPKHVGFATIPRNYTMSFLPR
Outline: (§1)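 Human liver microsomes (0.25 mg/mL) in 0.1 M phosphate buffer with test article at 0 or 10 μM and substrate cocktail, preincubated 5 min at 37 °C. Cocktail A: phenacetin 50 μM, coumarin 2.5 μM, S-mephenytoin 100 μM, dextromethorphan 5 μM, midazolam 2.5 μM. Cocktail B: bupropion 50 μM, amodiaquine 2.5 μM, tolbutamide 100 μM, chlorzoxazone 50 μM. NADPH system added, then 15 min at 37 °C; acetonitrile quench, LC-MS/MS.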

CYP2B6 = target: T2, CYP2B6 (Homo sapiens, UniProt P20813); assay: Inhibition of CYP2B6 in human liver microsomes assessed as remaining activity at 10 uM using bupropion as substrate preincubated for 5 mins followed by addition of NADPH regenerating system and measured after 15 mins by LC-MS/MS analysis relative to control; assay type: ADME; details: probe bupropion, read-out: Activity; outline: as §1
T2 sequence (P20813 whole entry): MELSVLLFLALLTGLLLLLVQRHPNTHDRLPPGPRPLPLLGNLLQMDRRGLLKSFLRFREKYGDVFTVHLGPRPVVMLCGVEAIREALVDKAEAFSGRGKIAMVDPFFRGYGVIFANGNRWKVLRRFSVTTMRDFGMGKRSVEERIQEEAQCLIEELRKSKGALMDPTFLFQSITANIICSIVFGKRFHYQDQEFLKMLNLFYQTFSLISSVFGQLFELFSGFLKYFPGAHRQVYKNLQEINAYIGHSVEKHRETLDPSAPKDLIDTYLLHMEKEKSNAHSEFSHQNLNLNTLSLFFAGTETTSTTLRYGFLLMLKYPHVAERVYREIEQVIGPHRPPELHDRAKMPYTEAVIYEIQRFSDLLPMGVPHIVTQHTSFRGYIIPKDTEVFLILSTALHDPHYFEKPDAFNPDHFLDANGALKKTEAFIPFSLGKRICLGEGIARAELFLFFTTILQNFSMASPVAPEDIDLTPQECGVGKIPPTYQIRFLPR

CYP2C19 = CYP2C19 (Homo sapiens, UniProt P33261); assay: Inhibition of CYP2C19 in human liver microsomes assessed as remaining activity at 10 uM using S-mephenytoin as substrate preincubated for 5 mins followed by addition of NADPH regenerating system and measured after 15 mins by LC-MS/MS analysis relative to control; assay type: ADME; details: probe S-mephenytoin, read-out: Activity; outline: as §1
CYP2E1 = CYP2E1 (Homo sapiens, UniProt P05181); assay: Inhibition of CYP2E1 in human liver microsomes assessed as remaining activity at 10 uM using chlorzoxazone as substrate preincubated for 5 mins followed by addition of NADPH regenerating system and measured after 15 mins by LC-MS/MS analysis relative to control; assay type: ADME; details: probe chlorzoxazone, read-out: Activity; outline: as §1
Rattus norvegicus [6] = assay: AUC (0 to t) in Sprague-Dawley rat at 10 mg/kg, po after 0.25 to 24 hrs by LC-MS/MS method; assay type: ADME, organism-based; parameters: time lower 0.25 hr, dose 10 mg/kg, time upper 24 hr, route oral; details: in vivo
Outline: (§2)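 Male Sprague Dawley rats, 7-8 weeks old, n=4 per group. IV dose 5 mg/kg free base in 10% ethanol/90% PEG400; oral dose 10 mg/kg as corn oil suspension after 16 h fast. Blood taken 0.08-24 h (IV) or 0.25-24 h (PO). Plasma diluted in acetonitrile with internal standard, analysed by LC-MS/MS, parameters by non-compartmental analysis.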

[7] = Half life in Sprague-Dawley rat at 5 mg/kg, iv after 0.08 to 24 hrs by LC-MS/MS method; assay type: ADME, organism-based; details: in vivo; outline: as §2
Rattus norvegicus [8] = assay: AUC (0 to t) in Sprague-Dawley rat at 5 mg/kg, iv after 0.08 to 24 hrs by LC-MS/MS method; assay type: ADME, organism-based; parameters: time upper 24 hr, time lower 0.08 hr, dose 5 mg/kg, route intravenous; details: in vivo; outline: as §2

CYP2E1, sequence (P05181 whole entry): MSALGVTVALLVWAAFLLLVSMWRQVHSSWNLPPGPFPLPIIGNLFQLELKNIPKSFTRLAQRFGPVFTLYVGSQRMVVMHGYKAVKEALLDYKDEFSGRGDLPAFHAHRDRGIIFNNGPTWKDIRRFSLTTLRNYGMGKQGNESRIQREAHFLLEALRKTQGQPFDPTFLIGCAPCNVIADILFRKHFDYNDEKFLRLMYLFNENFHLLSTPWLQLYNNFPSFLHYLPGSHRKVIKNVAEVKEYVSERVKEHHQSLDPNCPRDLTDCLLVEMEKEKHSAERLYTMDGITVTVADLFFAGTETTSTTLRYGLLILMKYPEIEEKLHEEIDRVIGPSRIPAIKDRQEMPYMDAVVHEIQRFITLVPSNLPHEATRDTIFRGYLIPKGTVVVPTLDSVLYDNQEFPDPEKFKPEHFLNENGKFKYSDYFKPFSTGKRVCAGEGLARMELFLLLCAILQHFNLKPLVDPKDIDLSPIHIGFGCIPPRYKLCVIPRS
CYP2C19, sequence (P33261 whole entry): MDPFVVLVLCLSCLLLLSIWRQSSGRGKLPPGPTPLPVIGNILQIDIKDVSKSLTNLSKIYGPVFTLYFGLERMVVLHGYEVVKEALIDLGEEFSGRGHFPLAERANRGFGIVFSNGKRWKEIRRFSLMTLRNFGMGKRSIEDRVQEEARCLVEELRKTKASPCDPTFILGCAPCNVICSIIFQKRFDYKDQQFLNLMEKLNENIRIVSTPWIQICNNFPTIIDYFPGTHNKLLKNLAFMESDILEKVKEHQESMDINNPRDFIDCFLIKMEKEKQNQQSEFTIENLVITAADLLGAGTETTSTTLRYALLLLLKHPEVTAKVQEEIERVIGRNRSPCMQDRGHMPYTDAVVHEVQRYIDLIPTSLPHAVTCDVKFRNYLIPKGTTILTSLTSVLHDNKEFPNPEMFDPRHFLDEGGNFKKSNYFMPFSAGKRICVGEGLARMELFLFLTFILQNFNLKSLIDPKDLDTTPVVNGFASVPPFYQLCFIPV

SMILES | Ratio IC50 (Homo sapiens) | remaining at 2 h, 10 µM [1] [%] | logP [2] | remaining at 0.5 h, 1 µM [3] [%] | remaining at 0.5 h, 1 µM [4] [%] | Papp B→A at 1 h, 25 µM [5] [×10⁻⁶ cm/s] | activity at 0.25 h, 10 µM (CYP2A6) [%] | activity at 0.25 h, 10 µM (CYP2B6) [%] | activity at 0.25 h, 10 µM (CYP2C19) [%] | activity at 0.25 h, 10 µM (CYP2E1) [%] | AUCt (Rattus norvegicus [6]) [ng·h/mL] | half-life [7] [h] | AUCt (Rattus norvegicus [8]) [ng·h/mL]
CN(c1ncnc2[nH]ccc12)[C@H]1CN(S(=O)(=O)c2cccc(C#N)c2)CC12CC2 | 10 | 98.6 | 3.69 | 6 | 2.4 | 15.7 | 87.2 | 92 | 55.8 | 59.8 | – | – | –
CCS(=O)(=O)N1C[C@H](N(C)c2ncnc3[nH]ccc23)C2(CC2)C1 | 25 | > 100 | 2.07 | 79.7 | 22.9 | 25.6 | 96.7 | > 100 | 93.8 | 63.9 | – | – | –
CN(c1ncnc2[nH]ccc12)[C@H]1CN(C(=O)CC#N)CC12CC2 | – | 98.5 | 1.69 | 94.6 | 84.8 | 18.5 | 92 | 91.5 | 66 | 50.3 | 1900 | 1.2 | 900
